For experiment [1], the system named is Rattus norvegicus. Nature of the experiment: Percentage of rats selecting the drug lever (% SDL) for dose 6.96(umol/kg). Format: functional. The method in brief: (§1)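 Drugs are given ip in saline. Test sessions run under extinction and end at 50 presses on one lever. Rats must hold 85% accuracy on training days. The read-out is the percentage of rats choosing the drug lever at each dose.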

Experiment [2] deals with Rattus norvegicus. In words: Percentage of rats selecting the drug lever (% SDL) for dose 3.48 (umol/kg). Format: functional. The method, boiled down: as §1
Experiment [3] has as its system Rattus norvegicus. In words: Percentage of rats selecting the drug lever (% SDL) for dose 13.91(umol/kg). It is filed as functional. The method, boiled down:
as §1

The species named for experiment [4] is Rattus norvegicus. In words: Potency against LSD trained rat, activity is expressed as ED50. Format: functional.
Experiment [5] relates to Rattus norvegicus. In words: Percentage of rats selecting the drug lever (% SDL) for dose 1.74(umol/kg). Format: functional. The method, boiled down: as §1
In experiment [6] the test system is Rattus norvegicus. In words: Percentage of rats selecting the drug lever (% SDL) for dose 0.093(umol/kg). It is filed as functional. The method in brief:
as §1

Experiment [7] relates to Rattus norvegicus. Nature of the experiment: Percentage of rats selecting the drug lever (% SDL) for dose 0.024(umol/kg). Format: functional. The method, boiled down:
as §1

Experiment [8] in a line: Hill coefficient of the compound. The method in brief: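 Rat frontal cortex (male Sprague–Dawley) homogenized in 0.32 M sucrose, preincubated twice 10 min at 37 °C; assay in 50 mM Tris HCl pH 7.4 with EDTA, ascorbate, 10 mM MgCl2, 10 µM pargyline, 200–400 µg protein. Displacement of 0.25 nM [125I]-(R)-DOI, 15 min at 37 °C, GF/C filtration, γ-counting. Triplicates, 3–4 experiments; parameters fitted by EBDA/LIGAND.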

Experiment [9] relates to Rattus norvegicus. Nature of the experiment: Percentage of rats selecting the drug lever (% SDL) for dose 0.186 (umol/kg). Format: functional. The method in brief: as §1
The subject of experiment [10] is Rattus norvegicus. In words: Percentage of rats selecting the drug lever (% SDL) for dose 0.047(umol/kg). It is filed as functional. The method in brief: as §1
For experiment [11], the system named is Rattus norvegicus. Nature of the experiment: Percentage of rats selecting the drug lever (% SDL) for dose 0.012 (umol/kg). Format: functional. The method, boiled down:
as §1

Experiment [12] has as its system Rattus norvegicus. Nature of the experiment: Percentage of rats selecting the drug lever (% SDL) for dose 1.02(umol/kg). It is filed as functional. The method, boiled down: as §1
In experiment [13] the test system is Rattus norvegicus. In words: Percentage of rats selecting the drug lever (% SDL) for dose 0.51(umol/kg). It is filed as functional. The method, boiled down: as §1
For experiment [14], the system named is Rattus norvegicus. Nature of the experiment: Percentage of rats selecting the drug lever (% SDL) for dose 0.77(umol/kg). It is filed as functional. The method in brief: as §1
The subject of experiment [15] is Rattus norvegicus. Nature of the experiment: Percentage of rats selecting the drug lever (% SDL) for dose 2.04(umol/kg). It is filed as functional. The method, boiled down:
as §1

For experiment [16], the target named is Serotonin 2 (5-HT2) receptor (Rattus norvegicus, UniProt P30994+P08909+P14842). Nature of the experiment: Binding affinity against 5-hydroxytryptamine 2 receptor from rat frontal cortex using [125]-(R)-DOI as radioligand. It is filed as tissue-based. The method, boiled down: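 Rat frontal cortex (male Sprague–Dawley) homogenized in 0.32 M sucrose, preincubated twice 10 min at 37 °C; assay in 50 mM Tris HCl pH 7.4 with EDTA, ascorbate, 10 mM MgCl2, 10 µM pargyline, 200–400 µg protein. Triplicates, 3–4 experiments; parameters fitted by EBDA/LIGAND.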

Experiment [17] relates to Rattus norvegicus. In words: Percentage of rats selecting the drug lever (% SDL) for dose 0.87(umol/kg). It is filed as functional. The method, boiled down:
as §1

In experiment [18] the test system is Rattus norvegicus. Nature of the experiment: Percentage of rats selecting the drug lever (% SDL) for dose 3.48(umol/kg). Format: functional. The method, boiled down: as §1
Experiment [19] has as its system Rattus norvegicus. Nature of the experiment: Percentage of rats selecting the drug lever (% SDL) for dose 5.22(umol/kg). It is filed as functional. The method in brief:
as §1

Structures are written as SMILES.

What is called ED50 is the dose that gives a 50% effect, or the effect in half of the subjects. A lower ED50 goes with an effect at a small dose. Take `CCC(C)c1cc(OC)c(CC(C)N)cc1OC` (stereo not drawn): the SDL in the experiment with Rattus norvegicus [1] is recorded as 70%; in the experiment on Rattus norvegicus [2] it was 60%; in the experiment with Rattus norvegicus [3] it was 90%; with Rattus norvegicus [5], 18%. The ED50 in the experiment filed under Rattus norvegicus [4] was determined as 3.69 µmol/kg.
As a reminder, the Hill coefficient is the slope factor of the fitted curve. `CCN(CC)C(=O)[C@@H]1C=C2c3cccc4[nH]cc(c34)C[C@H]2N(C)C1` [LYSERGIDE]: the SDL with Rattus norvegicus [6] worked out at 89%; in the experiment on Rattus norvegicus [7], 13%; in the experiment on Rattus norvegicus [9], 100%; with Rattus norvegicus [10], 38%; in the experiment with Rattus norvegicus [11], 13%. The 50% effective dose (ED50) in the experiment filed under Rattus norvegicus [4] came to 0.02 µmol/kg. This compound had a Hill coefficient in [8] of 1.18.
For `COc1cc(CC(C)N)c(OC)cc1C` (stereo not drawn) [DOM], the SDL in the experiment on Rattus norvegicus [12] was 67%; in the experiment with Rattus norvegicus [13] it was 13%; in the experiment with Rattus norvegicus [14], 67%; with Rattus norvegicus [15] it was 100%. In the experiment listed under Rattus norvegicus [4], this compound registered a 50% effective dose (ED50) of 0.61 µmol/kg. Also, the Hill coefficient in experiment [8] was determined as 0.89.
By Ki is commonly meant the dissociation constant of the complex between target and ligand, obtained from inhibition or displacement. Low values mean higher affinity, high ones lower affinity. In the case of `CC[C@H](C)c1cc(OC)c(CC(C)N)cc1OC` (stereo partly drawn), the Ki in [16] came out at 7.87 nM. Also, the 50% effective dose (ED50) in the experiment listed under Rattus norvegicus [4] worked out at 4.76 µmol/kg. This compound returned a Hill coefficient in experiment [8] of 1.06.
Regarding `CC[C@@H](C)c1cc(OC)c(CC(C)N)cc1OC` (stereo partly drawn), the SDL stood at 0% in the experiment on Rattus norvegicus [17], 50% in the experiment with Rattus norvegicus [18], 80% with Rattus norvegicus [19] and 25% in the experiment on Rattus norvegicus [5]. In [16], this compound showed a Ki of 7.84 nM. In the experiment listed under Rattus norvegicus [4], this compound registered a 50% effective dose (ED50) of 3.08 µmol/kg. The Hill coefficient in [8] is 1.

These data come from ChEMBL document CHEMBL1128545, “Effect of a chiral 4-alkyl substituent in hallucinogenic amphetamines” (J Med Chem, 1995).
